SR-BI HDL uptake: inhibitors of SR-BI mediated HDL lipid uptake, primary screen, ldlA[mSR-BI] cells, fluorescence, single point | Scavenger receptor class B member 1 (Mus musculus), Q61009 | ldlA[mSR-BI] CHO cells, DiI-HDL uptake fluorescence, 3 h | hit rate 0.96% among 320,000 | AID 488896, 2010 | inhibition, % at 12.5 µM;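 active = mean replicate inhibition of at least 70% and a set share of replicates each scoring 70 or more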;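 also: 0% = median of neutral control wells and 100% = median of positive control wells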
Glyco luc inh: increase of ERlucT glycosylation luciferase signal, primary screen, N-linked glycosylation inhibitor project, D54 ERlucT cells, luminescence, set 2 | AID 588692, 2011 | reporter increase, % at 12.5 µM | D54 ERlucT glycosylation luciferase reporter, 24 h; percent of 100 nM tunicamycin response | hit rate 0.23% among 360,000;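 active = mean luciferase reporter signal, scaled so untreated is 0 and the glycosylation-blocking control 100, at or above a set limit in every replicate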;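 also: luciferase carries N-glycosylation sites so blocking glycosylation raises the light; 0% = median of neutral control wells and 100% = median of 100 nM tunicamycin wells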
SR-BI DiI-HDL act: activators of SR-BI mediated DiI-HDL uptake, primary screen, ldlA[mSR-BI] CHO cells, DiI fluorescence. activation, % at 12.5 µM. AID 504775, 2011. hit rate 0.096% among 320,000. 3 h; 100 = double the neutral-control signal;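 active = mean replicate activation of at least 60% and every replicate at or above 60%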;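 also: 0% = median plate neutral-control signal and 100% = twice that signal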
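Test system: SR-BI-overexpressing, LDLR-lacking CHO cells; Medium: Ham's F12 with 0.5% BSA, HEPES 25 mM, pH 7.4; Schedule: 3 h, 37 °C; Technique: bottom-read fluorescence, 550/595 nm.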
Rtt109 HAT inh: inhibitors of C. albicans Rtt109/Vps75 HAT, primary screen, biochemical, ThioGlo CoA-SH fluorescence, plate reader; AID 540336, 2011; Histone acetyltransferase RTT109 (Candida albicans (strain SC5314 / ATCC MYA-2876)), …; purified Rtt109/Vps75, 4 h; inhibition, % at 34.9 µM; hit rate 0.16% among 330,000;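 active = inhibition of at least 50% in every replicate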
Target sequence (Q5AAJ8 whole entry, looked up): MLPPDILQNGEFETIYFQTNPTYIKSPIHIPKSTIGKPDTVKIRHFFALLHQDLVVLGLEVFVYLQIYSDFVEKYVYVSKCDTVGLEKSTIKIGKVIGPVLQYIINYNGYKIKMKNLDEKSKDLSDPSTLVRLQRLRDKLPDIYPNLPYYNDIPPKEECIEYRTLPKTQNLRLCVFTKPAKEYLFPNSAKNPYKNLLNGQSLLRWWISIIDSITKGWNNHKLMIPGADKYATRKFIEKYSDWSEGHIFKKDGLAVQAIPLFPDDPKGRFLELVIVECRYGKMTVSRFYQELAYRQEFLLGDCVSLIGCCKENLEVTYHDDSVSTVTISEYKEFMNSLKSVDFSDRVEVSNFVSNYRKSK
HIV Env fusion: inhibitors of HIV-1 Env-driven cell-cell fusion, primary screen, HeLa-JRFL effector, CEM21 target cells, luciferase; inhibition, % at 12.3 µM; hit rate 1.1% among 360,000;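 active = mean replicate inhibition score of at least 50 and every replicate individually at or above 50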;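 also: 0% = plate neutral controls and 100% = maraviroc near 300 nM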
PglD DTNB: C. jejuni PglD acetyltransferase inhibitors, primary screen, biochemical, DTNB colorimetric, single point. purified PglD enzyme, DTNB colorimetric CoA detection. hit rate 0.098% among 360,000. UDP-N-acetylbacillosamine N-acetyltransferase PglD (Campylobacter jejuni). inhibition, % at 12.5 µM; in the data active = inhibition above about 16%, passing the limit was not always enough
The depositor's hits bear a star; ? = inconclusive; / = not tested or not shown; [ ] = another dose, or the depositor's remark. An excerpt weighted towards active compounds, which were near 1.9% of everything screened.

SMILES	SR-BI HDL uptake	Glyco luc inh	SR-BI DiI-HDL act	Rtt109 HAT inh	HIV Env fusion	PglD DTNB
Cc1noc(C)c1NC(=O)N(C)C[C@H]1Oc2ccc(NC(=O)Nc3cccc4ccccc34)cc2CC(=O)N([C@H](C)CO)C[C@H]1C	/	/	/	/	8.6[16.7 µM]	1.2
NC(CCc1ccccc1)c1csc(NC(=O)Nc2cccc(C(F)(F)F)c2)n1 (centres undefined)	/	-4.4	/	/	55.2*	-4.5
O=C(Cc1ccc2cccnc2c1)c1ccc(O)cc1O	-31.1	-1.9	31.2	59.6*	/	-1.7
COc1cc(C(=O)NC(=S)Nc2ccc(N3CCCC3)cc2)cc(OC)c1OC	74.6*	2.6	-74.6	3.4	/	/
Cc1cc(C)c2c(=O)n(CC(=O)Nc3ccc(Br)c(C)c3)sc2n1	/	1.2	/	5.6	-10.3	/
N#CC(C#N)=CC1=C2OC(c3ccccc3)=CC(c3ccccc3)=C2CCC1	116.4*	-1.3	-116.5	-1.8	/	0.7
CCCCNc1ccc(C(F)(F)F)cc1S(=O)(=O)NCCc1ccc(F)cc1	36.9	-6.2	-36.9	2.2	72.2*	1.3
COc1cccc(-c2nc(NC3CCCC3)c3ccccc3n2)c1O	82.5*	-3.1	-82.5	-2.4	6.8	3.2
O=C(CSC1=NCCN1)NC12CC3CC(CC(C3)C1)C2	73.2*	3.9	-73.2	-137.3	/	-11.9
CN(CCCC(=O)Nc1ccncc1)S(=O)(=O)c1ccc(Cl)cc1	-11.7	-5.6	/	1.9	66.1*	-4.3
CCCCOc1ccc(C)cc1CN(CCO)CCO	-22.7	0.0	22.7	-0.9	/	-5.2
C[C@@H]1CN([C@H](C)CO)C(=O)c2cc(NC(=O)Nc3ccc(F)cc3)ccc2O[C@@H]1CN(C)S(=O)(=O)c1cn(C)cn1	/	/	/	/	-24.2[16.7 µM]	-0.6
CCn1c(SCC(=O)Nc2cc(OC)c(OC)c(OC)c2)nnc1-c1cccs1	-19.2	-0.8	19.2	63.5*	-44.1	5.0
C[C@@H]1CN([C@@H](C)CO)C(=O)c2cccc(NC(=O)c3cnccn3)c2O[C@H]1CN(C)S(=O)(=O)c1ccccc1	/	/	/	/	0.2[16.7 µM]	/
COc1cc2c(cc1NC(=S)Nc1cccc(C)c1)oc1ccccc12	49.9	1.4	-49.9	3.7	-9.3	/
CC(C)NC(=O)N(C)C[C@H]1OCCCC[C@@H](C)Oc2ccc(NC(=O)c3ccncc3)cc2C(=O)N([C@@H](C)CO)C[C@H]1C	/	/	/	/	-10.5[16.7 µM]	0.1
COc1ccc(S(=O)(=O)N(C)C)cc1NC(=O)Cc1ccc(S(=O)(=O)N2CCOCC2)s1	-7.0	-1.7	7.0	50.8*	?	-1.0
O=C(C[C@H]1C=C[C@@H](NC(=O)Nc2ccc(F)cc2)[C@H](CO)O1)NCCN1CCCC1	/	/	/	/	12.7[16.7 µM]	0.6
Cc1ccc(NC(=S)NNc2ncc(C(F)(F)F)cc2Cl)c(C)c1	17.5	-1.0	-17.5	-1.2	/	0.4
Cc1cc(-c2nnc3n2N=C(c2ccccc2)CS3)n[nH]1	23.7	2.7	-23.7	1.3	-12.6	-2.5
C[C@@H]1CN([C@@H](C)CO)C(=O)c2cc(NS(C)(=O)=O)ccc2O[C@@H](C)CCCCO[C@H]1CN(C)Cc1ccccc1	/	/	/	/	-1.4[16.7 µM]	/
COc1cccc(-c2nc(N3CCCCC3C)c3ccccc3n2)c1O (centres undefined)	27.4	-0.3	-27.4	6.2	-4.7	-7.5
CC1CCCN(S(=O)(=O)c2ccc3[nH]c(=O)cc(C(=O)NCCCN4CCCCCC4)c3c2)C1 (centres undefined)	/	2.3	/	/	-3.7	-4.9
Cc1cccc(Cn2nc(C)c(NC(=O)c3ccc(F)cc3)c2C)c1	-5.8	-1.2	5.8	0.1	6.0	/
Cc1cccc(N2CCN(C(=O)C3CCN(c4ncnc5c4nc4n5CCCCC4)CC3)CC2C)c1 (centres undefined)	71.1*	-6.2	-71.1	5.0	7.1	-0.9
SMILES	SR-BI HDL uptake	Glyco luc inh	SR-BI DiI-HDL act	Rtt109 HAT inh	HIV Env fusion	PglD DTNB
C[C@@H]1CN([C@@H](C)CO)S(=O)(=O)c2ccc(/C=C/c3ccccc3)cc2O[C@@H]1CN(C)C(=O)C1CC1	/	/	/	/	55.3*[16.7 µM]	-0.2
CC(C)NC(=O)Nc1ccc2c(c1)CC(=O)N([C@H](C)CO)C[C@H](C)[C@@H](CN(C)C)O2	/	/	/	/	10.9[16.7 µM]	-3.3
CC(C)C(=O)Nc1ccc2c(c1)C(=O)N(C)[C@@H]1CC[C@H](CC(=O)N[C@H](C)c3ccccc3)O[C@@H]1CO2	/	/	/	/	-12.1[16.7 µM]	1.4
CO[C@@H]1CN(C)C(=O)c2ccc(NC(=O)c3cc(C)on3)cc2OC[C@H](C)N(C(C)=O)C[C@@H]1C	/	/	/	/	5.1[16.7 µM]	-0.5
Cc1ccc(C2CC(=O)c3cnc(N4CCc5ccccc5C4)nc3C2)cc1 (centres undefined)	-11.5	-1.5	11.5	4.7	67.5*	-7.6
Fc1cc(NC(=S)NCc2ccc(CNC(=S)Nc3ccc(Cl)c(F)c3)cc2)ccc1Cl	73.3*	-2.4	-73.3	0.5	13.3	4.0
c1ccc2c(c1)CCCC2C1=NCCN1 (centres undefined)	-3.9	-0.1	3.9	2.0	11.1	-5.3
CN(C[C@H](Cc1ccccc1)N(C[C@H](Cc1cccc2ccccc12)N(CCc1ccccc1)N=O)N=O)N=O	-10.8	-5.4	10.8	-2.6	35.7	3.0
C=CCOC(=O)C(C#N)c1nc2ccccc2nc1N1CCN(Cc2ccccc2)CC1 (centres undefined)	84.4*	4.1	-84.4	-5.3	/	-2.1
O=C(C1CCCO1)N1CCN(Cc2c(O)ccc3ccccc23)CC1 (centres undefined)	-25.0	0.9	25.0	142.0*	0.7	3.0
C[C@H](CO)N1C[C@H](C)[C@H](CN(C)C(=O)NC2CCCCC2)Oc2c(NC(=O)C3CCCCC3)cccc2C1=O	/	/	/	/	11.0[16.7 µM]	0.6
COC(=O)CNC(c1ccccc1)c1cc(Br)ccc1NC(=O)OCc1ccccc1 (centres undefined)	-1.9	-5.5	1.9	0.9	/	-0.4
O=S(=O)(c1ccc(F)cc1)N1CCCCN2[C@H](CO)[C@@H](c3ccc(-c4ccccc4)cc3)[C@H]2C1	/	/	/	/	/	-0.3
CCOc1ccccc1CNC(=O)c1nn(C)c2c1CS(=O)(=O)c1ccccc1-2	88.2*	-2.6	-88.2	14.0	0.8	-3.7
O=C(C1CCCCC1)N1C[C@@H]2[C@H](c3ccccc31)[C@H](CO)N2C(=O)c1ccccc1	/	/	/	/	/	4.0
CNC[C@H]1Oc2ncc(-c3cccc(F)c3)cc2C(=O)N([C@H](C)CO)C[C@H]1C	/	/	/	/	-3.4[16.7 µM]	-2.8
Cc1cccc(S(=O)(=O)N2C[C@@H](O)COC[C@@H]3O[C@H](CC(=O)NCc4ccc5c(c4)OCO5)CC[C@H]32)c1	/	/	/	/	/	1.8
